The source of these data is ChEMBL document CHEMBL1145425, “Antitumor agents 259. Design, syntheses, and structure-activity relationship study of desmosdumotin C analogs” (2007).

Values after ≈ are worked out from the molar mass of the structure shown. Bounds are passed on as bounds.

Common to all, as to assay type: functional
One experiment concerns 1A9. The experiment can be described thus: Cytotoxicity against human 1A9 cells. The settings on record: read-out: ED50 (the source's name). Put shortly:
(§1)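 Sulforhodamine B growth assay. Lines kept in RPMI-1640 with 25 mM HEPES, 0.25% sodium bicarbonate, 10% FBS and kanamycin. Trypsinized cells seeded at 1500–7500 per well, with compound added from DMSO-diluted stock. After 3 days, attached cells fixed with cold 50% TCA, stained with 0.4% SRB, dye solubilized, absorbance read at 562 nm. ED50 is 50% growth reduction, averaged over at least three independent determinations.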

Experiment [1] concerns HUVEC. Description: Antiangiogenesis activity against HUVEC. The settings on record: Homo sapiens, read-out: ED50 (the source's name). Put shortly: (§2)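 HUVEC seeded at 1.5×10^3 per well in EGM-2; after 24 h (day zero) compound added in EGM-2 at 2× the desired concentration. Day-zero plate stained with crystal violet. Remaining plates kept 72 h at 37 °C, then stained with 0.5% crystal violet in 20% MeOH. Dye eluted with 1:1 EtOH:0.1 M sodium citrate and read at 540 nm. Run per the NCI Angiogenesis Resource Center protocol.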

Another experiment deals with PC-3. The experiment can be described thus: Cytotoxicity against human PC3 cells. The settings on record: read-out: ED50 (the source's name). An outline of the steps: as §1
A further experiment has as its system A-431. Description: Cytotoxicity against human A431 cells. The settings on record: read-out: ED50 (the source's name). Put shortly:
as §1

For the next experiment, the system named is HCT-8. Description: Cytotoxicity against human HCT8 cells. The settings on record: read-out: ED50 (the source's name). Put shortly: as §1
The subject of experiment [2] is KB. The experiment can be described thus: Cytotoxicity against human vincristine-resistant KB cells. The settings on record: read-out: ED50 (the source's name). Put shortly: as §1
Experiment [3] deals with KB. The experiment can be described thus: Cytotoxicity against human KB cells. The settings on record: read-out: ED50 (the source's name). Put shortly:
as §1

The test system of the next experiment is A549. Description: Cytotoxicity against human A549 cells. The settings on record: read-out: ED50 (the source's name). Put shortly:
as §1

The test system of experiment [4] is HUVEC. Description: Cytotoxicity against HUVEC. The settings on record: Homo sapiens, read-out: ED50 (the source's name). An outline of the steps:
as §2

With `COC1=C(C)C(=O)/C(=C(O)/C=C/c2cccs2)C(=O)C1(C)C`, the EC50 with 1A9 was 4 mg/L (≈ 12.6 µM); in the experiment on HUVEC [1], less than 4 mg/L; in the experiment with PC-3 it was 18.2 mg/L (≈ 57.2 µM); in the experiment on A-431, 10.8 mg/L (≈ 33.9 µM); in the experiment on HCT-8, 8.6 mg/L (≈ 27 µM); in the experiment with KB [2], 3.4 mg/L (≈ 10.7 µM). The EC50 was 5.5 mg/L (≈ 17.3 µM) with KB [3], 4.5 mg/L (≈ 14.1 µM) in the experiment on A549 and 2.5 mg/L (≈ 7.85 µM) with HUVEC [4].
`COC1=CC(O)=C(C(=O)/C=C/c2ccccc2)C(=O)C1(C)C`: the EC50 in the experiment on 1A9 came out at 3.6 mg/L (≈ 12.1 µM); with PC-3, 14.2 mg/L (≈ 47.6 µM); in the experiment on A-431 it was 7 mg/L (≈ 23.5 µM); with HCT-8, 3.3 mg/L (≈ 11.1 µM); with KB [2], 2.9 mg/L (≈ 9.72 µM); with KB [3] it was 4.1 mg/L (≈ 13.7 µM). For the same compound, the EC50 is greater than 5 mg/L with A549 and greater than 20 mg/L in the experiment with HUVEC [4].
On to `CCC1=C(OC)C(CC)(CC)C(=O)C(C(=O)/C=C/c2ccccc2)=C1O`, for which the EC50 with 1A9 stood at 2.1 mg/L (≈ 5.92 µM); in the experiment with PC-3, 7.7 mg/L (≈ 21.7 µM); with A-431, 5.4 mg/L (≈ 15.2 µM); in the experiment with HCT-8, 2.8 mg/L (≈ 7.9 µM); in the experiment on KB [2], 1.2 mg/L (≈ 3.39 µM); in the experiment on KB [3] it was 2.8 mg/L (≈ 7.9 µM). Further, the EC50 with A549 turned out to be 3.4 mg/L (≈ 9.59 µM).
For `CCC1=C(OC)C(CC)(CC)C(=O)C(C(=O)/C=C/c2ccc(C)cc2)=C1O`, the EC50 was found to be 4.3 mg/L (≈ 11.7 µM) with 1A9; 15 mg/L (≈ 40.7 µM) in the experiment on PC-3; 10.3 mg/L (≈ 28 µM) with A-431; 9.4 mg/L (≈ 25.5 µM) in the experiment with HCT-8; 1 mg/L (≈ 2.71 µM) in the experiment with KB [2]; 3 mg/L (≈ 8.14 µM) with KB [3]. Further, the EC50 with A549 turned out to be 4.6 mg/L (≈ 12.5 µM).
`CCC1=C(OC)C(CC)(CC)C(=O)C(C(=O)/C=C/c2ccc(CC)cc2)=C1O`: the EC50 was determined as 3.8 mg/L (≈ 9.93 µM) in the experiment with 1A9; 15 mg/L (≈ 39.2 µM) with PC-3; 9.8 mg/L (≈ 25.6 µM) in the experiment with A-431; 8.5 mg/L (≈ 22.2 µM) in the experiment on HCT-8; 2.6 mg/L (≈ 6.8 µM) with KB [2]; 3.6 mg/L (≈ 9.41 µM) in the experiment with KB [3]. For the same compound, the EC50 in the experiment on A549 is 3.8 mg/L (≈ 9.93 µM).
For the compound `CC1=C(O)C(C)(C)C(=O)C(C(=O)/C=C/c2ccccc2)=C1O`, the EC50 in the experiment with 1A9 is 8 mg/L (≈ 26.8 µM); in the experiment with HUVEC [1], less than 4 mg/L; in the experiment with PC-3, 17.8 mg/L (≈ 59.7 µM); in the experiment with A-431, 14 mg/L (≈ 46.9 µM); in the experiment with HCT-8, 15.8 mg/L (≈ 53 µM); in the experiment with KB [2] it was 6.5 mg/L (≈ 21.8 µM). In addition, the EC50 in the experiment with KB [3] stood at 10.5 mg/L (≈ 35.2 µM); in the experiment on A549 it was 9 mg/L (≈ 30.2 µM); with HUVEC [4], 2.1 mg/L (≈ 7.04 µM).
On to `COC1=C(C)C(=O)/C(=C(O)/C=C/c2nccs2)C(=O)C1(C)C`, for which the EC50 in the experiment with 1A9 was 3.5 mg/L (≈ 11 µM); in the experiment with HUVEC [1], less than 4 mg/L; in the experiment with PC-3 it was 10.8 mg/L (≈ 33.8 µM); with A-431, 6 mg/L (≈ 18.8 µM); in the experiment with HCT-8, 5.1 mg/L (≈ 16 µM); in the experiment on KB [2], 3 mg/L (≈ 9.39 µM). Also, the figures for the EC50 in the experiment with KB [3], in the experiment with A549 and in the experiment with HUVEC [4] were 4.3 mg/L (≈ 13.5 µM), 3.5 mg/L (≈ 11 µM) and 1.6 mg/L (≈ 5.01 µM), respectively.
On to `COC1=C(C)C(=O)/C(=C(O)/C=C/c2cccc(OC)c2)C(=O)C1(C)C`, for which the EC50 in the experiment with 1A9 is 2.9 mg/L (≈ 8.47 µM); in the experiment with HUVEC [1] it was less than 4 mg/L; in the experiment on PC-3, 14.3 mg/L (≈ 41.8 µM); in the experiment with A-431, 4.5 mg/L (≈ 13.1 µM); with HCT-8, 2.9 mg/L (≈ 8.47 µM); in the experiment with KB [2], 2.4 mg/L (≈ 7.01 µM). The results for the EC50 in the experiment with KB [3], in the experiment with A549 and in the experiment on HUVEC [4] were 3.3 mg/L (≈ 9.64 µM), 2.8 mg/L (≈ 8.18 µM) and 1.6 mg/L (≈ 4.67 µM), respectively.
On to `COC1=C(C)C(=O)/C(=C(O)/C=C/c2ccc(O)cc2)C(=O)C1(C)C`, for which the EC50 was 2.9 mg/L (≈ 8.83 µM) in the experiment on 1A9; less than 4 mg/L with HUVEC [1]; greater than 20 mg/L in the experiment with PC-3; 14.9 mg/L (≈ 45.4 µM) in the experiment on A-431; 14.8 mg/L (≈ 45.1 µM) in the experiment on HCT-8; 3.8 mg/L (≈ 11.6 µM) with KB [2]. Also, the EC50 worked out at 3.8 mg/L (≈ 11.6 µM) in the experiment on KB [3], 3.1 mg/L (≈ 9.44 µM) in the experiment on A549 and 4 mg/L (≈ 12.2 µM) in the experiment with HUVEC [4].
`CCc1ccc(/C=C/C(O)=C2/C(=O)C(C)=C(OC)C(C)(C)C2=O)cc1`: the EC50 in the experiment on 1A9 amounted to 5.3 mg/L (≈ 15.6 µM); in the experiment with PC-3, 15.1 mg/L (≈ 44.4 µM); with A-431 it was 12 mg/L (≈ 35.3 µM); in the experiment on HCT-8, 10.5 mg/L (≈ 30.8 µM); with KB [2], 1.9 mg/L (≈ 5.58 µM); in the experiment on KB [3] it was 6.9 mg/L (≈ 20.3 µM). In addition, in the experiment with A549, the EC50 was found to be 6.1 mg/L (≈ 17.9 µM).
On to `COC1=C(C)C(=O)/C(=C(O)/C=C/c2cccc3ccccc23)C(=O)C1(C)C`, for which the EC50 was less than 4 mg/L with HUVEC [1]; 9 mg/L (≈ 24.8 µM) in the experiment with PC-3; 4.1 mg/L (≈ 11.3 µM) in the experiment with A-431; 2.3 mg/L (≈ 6.35 µM) with HCT-8; 1.3 mg/L (≈ 3.59 µM) in the experiment with KB [2]; 2.8 mg/L (≈ 7.73 µM) in the experiment on KB [3]. The EC50 turned out to be 3.6 mg/L (≈ 9.93 µM) in the experiment on A549 and 1.8 mg/L (≈ 4.97 µM) in the experiment on HUVEC [4].
As to `COC1=C(C)C(O)=C(C(=O)/C=C/c2ccccc2)C(=O)C1(C)C` [DESMOSDUMOTIN C], the EC50 with 1A9 is 3.5 mg/L (≈ 11.2 µM); with HUVEC [1], less than 4 mg/L; with PC-3, 11.1 mg/L (≈ 35.5 µM); in the experiment with A-431, 5.1 mg/L (≈ 16.3 µM); with HCT-8 it was 3.7 mg/L (≈ 11.8 µM); in the experiment with KB [2] it was 3 mg/L (≈ 9.6 µM). For the same compound, the results for the EC50 in the experiment on KB [3], with A549 and in the experiment with HUVEC [4] were 4 mg/L (≈ 12.8 µM), 3.5 mg/L (≈ 11.2 µM) and 2.1 mg/L (≈ 6.72 µM), respectively.
